Rows were chosen to be rich in hits. Some 1.4% of all compounds tested hit in one or more screens of this group.
GSK3A inh: human GSK-3 alpha kinase inhibition. 320,000 compounds, 0.1% hits. ADP-Glo luminescence, 60 min. inhibition, % at 10 µM. AID 2650;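 active means more than half of replicates show inhibition above 20%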;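 further: GST-tagged GSK-3 alpha with peptide substrate and 25 µM ATP; 0% = DMSO neutral wells and 100% = GW8510 positive control wells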
STK33 inh: inhibitors of human STK33 kinase; Q9BYT3; 320,000 compounds, 0.073% hits; inhibition, % at 10 µM; purified STK33, MBP phosphorylation, ADP-Glo luminescence;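 active means inhibition at or above 25%, using the most active replicate where run in duplicate; inactive means inhibition below 25%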
Target sequence (Q9BYT3 whole entry, looked up): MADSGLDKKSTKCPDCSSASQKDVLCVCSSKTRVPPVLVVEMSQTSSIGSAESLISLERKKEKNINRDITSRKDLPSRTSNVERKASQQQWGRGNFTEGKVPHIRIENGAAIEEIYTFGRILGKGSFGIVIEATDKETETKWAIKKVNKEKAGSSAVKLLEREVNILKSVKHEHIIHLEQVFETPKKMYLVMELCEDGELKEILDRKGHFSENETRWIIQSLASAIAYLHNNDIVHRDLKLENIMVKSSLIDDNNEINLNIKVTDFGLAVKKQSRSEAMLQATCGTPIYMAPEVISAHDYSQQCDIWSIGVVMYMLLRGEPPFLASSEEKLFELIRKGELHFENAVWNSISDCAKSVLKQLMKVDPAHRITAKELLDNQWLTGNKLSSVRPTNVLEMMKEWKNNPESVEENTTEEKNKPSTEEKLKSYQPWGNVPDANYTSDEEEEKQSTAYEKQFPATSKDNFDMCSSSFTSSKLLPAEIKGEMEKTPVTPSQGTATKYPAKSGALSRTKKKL
CDK5 inh: blocks human CDK5/p35 kinase activity; Q00535+Q15078; Recombinant CDK5/p35, ADP-Glo luminescence, 60 min; inhibition, % at 10 µM; 330,000 compounds, 0.01% hits; AID 488839;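 active means highest replicate inhibition of at least 50% and at least 75% of replicates reaching 50%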;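 further: plate controls were DMSO neutral control for no effect and GW8510 at 10 µM for full effect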
Env fusion inh: blocks HIV Env-driven cell-cell fusion | HeLa-JRFL Env/CEM21 cell fusion, luciferase | inhibition, % at 12.3 µM | 360,000 compounds, 1.1% hits;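 active means mean replicate inhibition score of at least 50 and every replicate individually at or above 50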;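 further: 0% = plate neutral controls and 100% = maraviroc near 300 nM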
INS-1E GSIS act: GLuc luminescence reporter in INS-1E cells, primary screen for activators of glucose-dependent secretion of insulin; 370,000 compounds, 0.61% hits; activation, % at 16.6 µM; INS-1E GLuc reporter insulin secretion, 2-3 h;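 active means lowest replicate activation of at least 40%, so every replicate reaches that level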;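 further: 0% = median of neutral control wells and 100% = median of IBMX positive control wells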
GSK3B inh: blocks human GSK3beta kinase activity; P49841; GST-GSK3beta kinase, ADP-Glo luminescence, 60 min; stronger effect = lower value; 300,000 compounds, 0.038% hits; activity score (negative = inhibition), % at 10 µM;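 active means more than half of replicate wells score below -50%, meaning over 50% inhibition versus plate controls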;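 further: 0% = median DMSO wells and -100% = median GW8510 positive control wells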
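Test system: GST-fused GSK3beta enzyme, cell-free | Quantity: 1.6 ng GST-GSK3beta enzyme per well | Reagent: 25 µM ATP with peptide substrate | Schedule: 60 min enzyme reaction, room temperature | Signal: Luminescent ADP-Glo measurement of ADP formed | Read-out basis: Score relative to plate controls | Control set: DMSO and 20 µM GW8510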
Active calls of the source: *; x = no result shown; [ ] = dose if it differs, or a comment.

SMILES | GSK3A inh | STK33 inh | CDK5 inh | Env fusion inh | INS-1E GSIS act | GSK3B inh
COC(=O)C[C@H]1CC[C@H]2[C@@H](COc3ccc(NC(=O)NC(C)C)cc3C(=O)N2C)O1 | x | x | x | -6[16.7 µM] | 7 | x
C[C@@H]1CN([C@@H](C)CO)C(=O)Cc2cc(NC(=O)Nc3ccc4c(c3)OCO4)ccc2O[C@H]1CN(C)Cc1ccc(Cl)c(Cl)c1 | x | x | x | 57*[16.7 µM] | -9 | x
CCOC(=O)c1ccc(N2CSC3=C(C#N)C(c4cccs4)CC(=O)N3C2)cc1 (configuration not stated) | -1 | -1 | 0 | 45 | -20 | -1
C=CC[C@@]1(C(=O)N2CCOCC2)N=C(c2ccc(OCCCO)cc2)O[C@@H]1c1ccccc1 | x | x | x | -14[16.7 µM] | x | x
CN1c2ccc(C3=CCCCC3)cc2[C@H]2[C@H](CCN2C(=O)C2CC2)[C@@H]1CO | x | x | x | 98*[16.7 µM] | x | x
CC(C)CC#Cc1ccc2c(c1)O[C@H](CN(C)Cc1cncnc1)[C@@H](C)CN([C@@H](C)CO)S2(=O)=O | x | x | x | -8[16.7 µM] | -12 | x
CN1C(=O)c2cc(NC(=O)c3cccc(Cl)c3)ccc2OC[C@@H]2O[C@H](CC(=O)NC3CCCCC3)CC[C@@H]21 | x | x | x | 57*[16.7 µM] | -1 | x
CO[C@H]1CN(C)C(=O)c2ccc(NC(=O)C3CCC3)cc2OC[C@@H](C)N(CC2CCCCC2)C[C@@H]1C | x | x | x | 58*[16.7 µM] | -39 | x
CO[C@@H]1CN(C)C(=O)c2ccc(NC(=O)C3CC3)cc2OC[C@H](C)N(C(=O)CN(C)C)C[C@@H]1C | x | x | x | x | 8 | x
CCOc1ccc(CCNC(=O)COC(=O)c2nccnc2N)cc1OCC | 5 | -1 | 2 | 7 | 51* | -3
O=C(OCc1cccc(Cl)c1)c1cc(S(=O)(=O)N2CCCCC2)ccc1N1CCOCC1 | 0 | -1 | 5 | x | -42 | -2
O=C(C[C@@H]1CC[C@H]2[C@@H](COC[C@H](O)CN2Cc2cccc(C(F)(F)F)c2)O1)NCCc1ccncc1 | x | x | x | 9[16.7 µM] | -18 | x
C[C@H]1CN([C@@H](C)CO)S(=O)(=O)c2ccc(C#Cc3ccccc3)cc2O[C@H]1CN(C)C(=O)C1CC1 | x | x | x | 17[16.7 µM] | -16 | x
COc1ccc2c3c(n(C)c2c1)[C@@H](CO)N(Cc1nccs1)CC31CCN(C(=O)CC2CC2)CC1 | x | x | x | x | -24 | x
CCCC(=O)Nc1ccc2c(c1)C(=O)N(C)C[C@H](OC)[C@H](C)CN(C(C)=O)[C@H](C)CO2 | x | x | x | -8[16.7 µM] | -3 | x
Cc1c(NC(=O)c2cccc(NC(=O)COc3ccccc3C#N)c2)c(=O)n(-c2ccccc2)n1C | x | x | 1 | 60* | -9 | x
C#CC(=O)N(c1cccc(OC)c1)C(C(=O)NC1CCCC1)c1cccs1 (configuration not stated) | -1 | 0 | 0 | x | 146* | -2
CSc1ccc(C(=O)C2CCCN(C(=O)c3ccsc3)C2)cc1 (configuration not stated) | 3 | 0 | -5 | 5 | -4 | -1
COc1nc(N2CCOCC2)nc(-n2cccc2)n1 | 0 | 0 | 2 | 8 | 57* | -1
COc1cccc(-c2cnc3c(c2)C(=O)N([C@H](C)CO)C[C@H](C)[C@H](CN(C)C(=O)Nc2cccc4ccccc24)O3)c1 | x | x | x | 89*[16.7 µM] | -28 | x
Cc1ccc(Oc2nc3c(c(=O)n(Cc4ccccc4F)c(=O)n3C)n2C)cc1 | -1 | 1 | -2 | 56* | -17 | 0
CCCCCCn1c(SCC(C)C)nc2c1c(=O)[nH]c(=O)n2C | 0 | 0 | 0 | x | 71* | -1
C=CCNc1cc(C)oc(=O)c1C(=O)CCC | 5 | -1 | 0 | 11 | 71* | 4
CCSc1nnc([C@H](Cc2ccccc2)NC(=O)OC(C)(C)C)o1 | 1 | 0 | 0 | -23 | x | 3
COc1cccc(-c2cnc3c(c2)C(=O)N([C@@H](C)CO)C[C@H](C)[C@H](CN(C)C(=O)Nc2ccccc2F)O3)c1 | x | x | x | 2[16.7 µM] | -14 | x
SMILES | GSK3A inh | STK33 inh | CDK5 inh | Env fusion inh | INS-1E GSIS act | GSK3B inh
CC(=O)N1CC2(C1)[C@@H](c1ccc(-c3ccccc3C)cc1)[C@@H](CO)N2C(=O)CC1CC1 | x | x | x | x | -24 | x
COc1ccc2c3c([nH]c2c1)[C@@H](CO)N(C)CC31CN(C(=O)Nc2c(C)noc2C)C1 | x | x | x | x | 3 | x
COc1ccc(NC(=O)Nc2ccc3c(c2)C(=O)N([C@H](C)CO)C[C@@H](C)[C@H](CN(C)Cc2ccc(C(F)(F)F)cc2)OCCCC[C@@H](C)O3)cc1 | x | x | x | 68*[16.7 µM] | -23 | x
CO[C@H]1CN(C)C(=O)c2cc(NC(=O)c3cccc(F)c3)ccc2OC[C@@H](C)NC[C@H]1C | x | x | x | x | 1 | x
COc1ccc(Br)cc1C(=O)Nc1cccc(NC(=O)c2ccco2)c1 | x | 1 | 0 | -26 | x | 1
C[C@H](CO)N1C[C@H](C)[C@@H](CN(C)C)Oc2ccc(NS(=O)(=O)c3ccccc3)cc2CC1=O | x | x | x | x | -2 | x
CCOC(=O)C1(C)C=C(Nc2ccc(OC)cc2)C(=O)N1c1ccc(OC)cc1 (configuration not stated) | 2 | -1 | 2 | 14 | 59* | -1
CC(=O)Nc1ccc(Nc2nc(-c3c(C)nc4ccccn34)cs2)cc1 | -1 | 3 | x | -198 | 49* | -1
Cc1ccc(NS(=O)(=O)c2cc(C(=O)NCCSc3ccc(C)cc3)ccc2C)cc1 | -5 | -1 | 1 | 97* | x | 0
COc1ccc(S(=O)(=O)/N=C2/C=CC(=O)C(C)=C2C)cc1 | -3 | 0 | 1 | x | x | 4
CC(C)(C)N1C(=O)[C@H]2[C@@H](c3ccc(Br)cc3)N3C(=O)N(c4ccccc4)C(=O)[C@@]3(C)[C@H]2C1=O | 0 | -1 | 0 | 104* | -25 | 0
COc1ccc(S(=O)(=O)Nc2ccc3c(c2)CC(=O)N([C@H](C)CO)C[C@H](C)[C@H](CN(C)S(=O)(=O)c2cccs2)O3)cc1 | x | x | x | 62*[16.7 µM] | -12 | x
COCOCCn1cc(CN2CCS(=O)(=O)N(Cc3ccc(-c4ccc(OC)nc4)cc3)C(C)C2=O)nn1 (configuration not stated) | x | x | x | 26 | 12 | x
Cc1ccccc1-c1cnc2c(c1)C(=O)N([C@H](C)CO)C[C@@H](C)[C@@H](CN(C)Cc1cncnc1)O2 | x | x | x | -9[16.7 µM] | -5 | x
Clc1ccc(CSc2nnc(Cn3cnc4ccccc43)o2)cc1 | 7 | x | 0 | 87* | x | -2
N#Cc1cnn2c(C(F)(F)F)cc(-c3ccccc3)nc12 | -4 | 2 | -1 | 11 | 44* | -1
Cc1cccc(C(C)C)c1NC(=O)COC(=O)c1cccc(S(=O)(=O)N2CCc3ccccc3C2)c1 | -2 | 0 | -1 | -25 | 121* | -4
O=C(N[C@H]1CC[C@@H](CCn2cc(C3CCCCC3)nn2)O[C@H]1CO)c1cccnc1 | x | x | x | -3[16.7 µM] | 1 | x
O=C(O)c1ccc(-c2ccc(/C=N/Nc3ccc([N+](=O)[O-])cc3)o2)cc1 | 1 | 1 | 0 | -10 | -13 | 0
COCCNC(=O)[C@@H]1[C@@H](CO)[C@@H]2Cn3c(ccc(-c4ccccc4F)c3=O)[C@@H]2N1C(=O)C1CCC1 | x | x | x | x | 8 | x
